Measured values reported in ChEMBL document CHEMBL1123024, “5,6-Diaryl-2,3-dihydroimidazo[2,1-b]thiazoles: a new class of immunoregulatory antiinflammatory agents” (1985).

Columns and labels:
[1] = tested on: Rattus norvegicus; assay: The compound was tested for percent change in nonimmune L16 inflammatory lesions in rat adjuvant-induced arthritis at 50 mg/kg; format: functional
In short: (§1)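 Male Wistar rats received 0.75 mg M. butyricum in paraffin oil intradermally into the left hindpaw. Compounds were given daily po in 0.5% tragacanth from the injection day for 17 days, skipping days 4, 5, 11 and 12. Leg volumes were read by mercury displacement: left leg on day 3, both legs on day 16. Eight treated rats vs 16 vehicle controls; Student's t test. ED25 is the dose giving a 25% volume decrease, from at least three doses, with 95% limits by Fieller's theorem.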

[2] = tested on: Rattus norvegicus; assay: The compound was tested for percent change in immune R16 inflammatory lesions in rat adjuvant-induced arthritis at 50 mg/kg; the % change was not statistically significant; format: functional; in short: as §1
[3] = organism: Mus musculus; assay: Immunoregulatory activity against oxazolone induced mouse contact sensitivity was evaluated as percent change; the % change was not statistically significant; format: functional, organism-based
In short: (§2)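 Male C57B1/6 mice were sensitized with 0.1 mL of 5% oxazolone in absolute ethanol on the clipped abdomen. At 45 h the left hind leg was challenged with 5% oxazolone. Compound was given po in 0.5% tragacanth. Edema was read plethysmographically 24 h later as left minus right leg volume. Six mice vs eight controls; Student's t test.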

[4] = tested on: Rattus norvegicus; assay: The compound was tested for percent change in nonimmune L3 inflammatory lesions in rat adjuvant-induced arthritis at 50 mg/kg; the % change was not statistically significant; format: functional; in short: as §1
[5] = organism: Mus musculus; assay: Immunoregulatory activity against oxazolone induced mouse contact sensitivity was evaluated as percent change; format: functional; in short: as §2
[6] = tested on: Rattus norvegicus; assay: The compound was tested for percent change in nonimmune L16 inflammatory lesions in rat adjuvant-induced arthritis at 50 mg/kg; the %change is Not statistically significant; format: functional; in short: as §1
[7] = tested on: Rattus norvegicus; assay: The compound was tested for percent change in immune R16 inflammatory lesions in rat adjuvant-induced arthritis at 50 mg/kg; the %change is Not statistically significant; format: functional; in short: as §1
[8] = tested on: Rattus norvegicus; assay: The compound was tested for percent change in nonimmune L3 inflammatory lesions in rat adjuvant-induced arthritis at 50 mg/kg; the %change is Not statistically significant; format: functional; in short: as §1
[9] = tested on: Rattus norvegicus; assay: Compound was tested by carrageenan -induced paw edema for percent change in paw volume of control sham operated rats; format: functional
In short: (§3)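 Normal, adrenalectomized or sham-operated Lewis rats were dosed po in 0.5% tragacanth, hydrated. 1 h later paw volume was read, then […] of 1% carrageenan in 0.9% saline was injected into the right hindpaw plantar surface. Volume was re-read at 3 h. Percent change, treated vs control; Student's t test.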

[10] = tested on: Mus musculus; assay: Change in paw edema in methotrexate-suppressed oxazolone -induced contact sensitivity in mice at 5 mg/kg; % change was not statistically significant; format: functional
[11] = tested on: Rattus norvegicus; assay: Compound was tested by carrageenan -induced paw edema for percent change in paw volume on treated vs. control adrenalectomized rats; format: functional; in short: as §3
[12] = tested on: Mus musculus; assay: Change in paw edema in oxazolone -induced arthritic mice at 5 mg/kg
[13] = organism: Rattus norvegicus; assay: Inhibition of immune R16 inflammatory lesions was measured.; activity value ranges from 0.17 - 1.73; format: functional; in short: as §1
[14] = organism: Rattus norvegicus; assay: Inhibition of primary nonimmune L3 inflammatory lesions was measured.; format: functional; in short: as §1
[15] = organism: Rattus norvegicus; assay: Inhibition of secondary nonimmune L16 inflammatory lesions was measured; activity value ranges from 0.19 - 0.79; format: functional; in short: as §1
[16] = organism: Rattus norvegicus; assay: animal or person
[17] = organism: Rattus norvegicus; assay: animal or person; remark: listed apart in the source
[18] = organism: Rattus norvegicus; assay: animal or person; remark: listed apart in the source
[19] = tested on: Mus musculus; assay: Immunoregulatory activity against oxazolone induced mouse contact sensitivity was evaluated as percent change at a dose of 10 mg/kg; format: functional; in short: as §2
[20] = tested on: Rattus norvegicus; assay: The compound was tested for percent change in nonimmune L3 inflammatory lesions in rat adjuvant-induced arthritis at 50 mg/kg; format: functional; in short: as §1
[21] = tested on: Rattus norvegicus; assay: The compound was tested for percent change in immune R16 inflammatory lesions in rat adjuvant-induced arthritis at 50 mg/kg; format: functional; in short: as §1
[22] = tested on: Rattus norvegicus; assay: Compound was tested by carrageenan -induced paw edema for percent change in paw volume of control sham operated rats at 50 mg/kg.; format: functional; in short: as §3
[23] = organism: Rattus norvegicus; assay: Inhibition of immune, R16 inflammatory lesions was measured; format: functional; in short: as §1
[24] = tested on: Rattus norvegicus; assay: Percent change in nonimmune L3 inflammatory lesions in rat adjuvant-induced arthritis at 50 mg/kg; format: functional; in short: as §1
[25] = tested on: Rattus norvegicus; assay: Compound was tested by carrageenan -induced paw edema for percent change in paw volume of control in adrenalectomized operated rats at 50 mg/kg.; format: functional; in short: as §3
[26] = tested on: Rattus norvegicus; assay: Change in 19S hemagglutinination titers in adjuvant-induced arthritic rats at 50 mg/kg.; format: functional
[27] = organism: Rattus norvegicus; assay: Inhibition of secondary nonimmune, L16 inflammatory lesions was measured; format: functional; in short: as §1
[28] = organism: Mus musculus; assay: Immunoregulatory activity against mouse contact sensitivity was evaluated as percent change; format: functional; in short: as §2
[29] = tested on: Rattus norvegicus; assay: Percent change in immune R16 inflammatory lesions in rat adjuvant-induced arthritis at 50 mg/kg; format: functional; in short: as §1
[30] = tested on: Rattus norvegicus; assay: Change in 7S hemagglutinination titers in adjuvant-induced arthritic rats at 50 mg/kg.; format: functional
[31] = organism: Rattus norvegicus; assay: Inhibition of primary nonimmune, L3 inflammatory lesions was measured; format: functional; in short: as §1
[32] = tested on: Mus musculus; assay: Change in paw edema in methotrexate-suppressed oxazolone -induced contact sensitivity in mice at 50 mg/kg.; format: functional
[33] = tested on: Rattus norvegicus; assay: Percent change in nonimmune L16 inflammatory lesions in rat adjuvant-induced arthritis at 50 mg/kg; format: functional; in short: as §1
[34] = tested on: Mus musculus; assay: Change in paw edema in oxazolone -induced arthritic mice at 50 mg/kg.
[35] = tested on: Rattus norvegicus; assay: The compound was tested for percent change in immune R16 inflammatory lesions in rat adjuvant-induced arthritis at 50 mg/kg; the % change was Not Significant; format: functional; in short: as §1

What does the source list for `COc1ccc(-c2nc3sccn3c2-c2ccc(OC)cc2)cc1`?
Change [1]: -9%; Change [2]: 0%; Change [3]: Not significant; Change [4]: -6%

Which results are given for `COc1cccc(-c2nc3n(c2-c2cccc(OC)c2)CC[S+]3[O-])c1` (centres undefined)?
Change [5]: 59%; Change [6]: 9%; Change [7]: 7%; Change [8]: 4%

How did the Change [9] turn out when `COc1ccc(-c2nc(C(F)(F)F)[nH]c2-c2ccc(OC)cc2)cc1` [FLUMIZOLE] was run?
The Change was -48%.

And the Change [10]?
Its Change is 3%.

What about the Change [11] of the same compound?
Its Change is -47%.

And the Change [12]?
Its Change is -28%.

And the ED25 [13]?
Its ED25 is 0.78 mg/kg.

What about the ED25 [14] of the same compound?
The ED25 was 11 mg/kg.

And the ED25 [15]?
The ED25 was 0.45 mg/kg.

How did the ED25 [16] turn out when `c1ccc([C@H]2CN3CCSC3=N2)cc1` [LEVAMISOLE] was run?
The ED25 was 73.4 mg/kg.

And the ED25 [17]?
Its ED25 is 127 mg/kg.

What about the ED25 [18] of the same compound?
Its ED25 is 44.4 mg/kg.

With `COc1ccc(-c2nc3n(c2-c2ccc(OC)cc2)CC[S+]3[O-])cc1` (centres undefined) as the compound, how does the Change [1] read?
The Change was -29%.

And the Change [19]?
Its Change is 76%.

What about the Change [20] of the same compound?
The Change was -24%.

What about the Change [21] of the same compound?
The Change was -32%.

`COc1ccc(-c2nc3n(c2-c2ccc(OC)cc2)CCS3)cc1` was tested. Which Change [22] did it give?
Its Change is -63%.

And the ED25 [23]?
Its ED25 is 24.4 mg/kg.

And the Change [24]?
The Change was -24%.

What about the Change [25] of the same compound?
Its Change is -58%.

And the Change [26]?
The Change was 1.2%.

What about the ED25 [27] of the same compound?
Its ED25 is 18.7 mg/kg.

And the Change [28]?
The Change was 211%.

And the Change [29]?
The Change was -21%.

What about the Change [30] of the same compound?
The Change was -3.7%.

What about the ED25 [31] of the same compound?
The ED25 was 32.9 mg/kg.

And the Change [32]?
The Change was 156%.

And the Change [33]?
Its Change is -34%.

And the Change [34]?
Its Change is 211%.

With `COc1ccc(-c2nc3n(c2-c2ccc(OC)cc2)CCS3(=O)=O)cc1` as the compound, how does the Change [1] read?
Its Change is -12%.

And the Change [20]?
The Change was -11%.

And the Change [5]?
The Change was 95%.

And the Change [35]?
The Change was -7%.
